Results reported in publication PMC3539145 (Scientific Reports, 2013).

Legend:
[1] = biological target: human thymidylate synthase (h-TS) (Homo sapiens, UniProt P04818); assay: Human thymidylate synthase activity; assay type: biochemical
[2] = tested on: AC; conditions: read-out: AC IC50; in vitro, in keratinocytes; cited from earlier work
[3] = tested on: HEK 293 cells; assay: Cell viability of native HEK 293 cells; assay type: cell-based, human
In short: (§1)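 Native HEK 293 cells and HEK 293 cells transfected with V5/His-tagged rat AC (pEF6 vector) and selected with G418 (0.3 mg/mL) are exposed to graded test-compound concentrations added in DMSO (final 0.1%). Cells are harvested, spun at 800xg for 10 min and resuspended in PBS. They are mixed 1:1 with 0.4% Trypan blue for 1 min, and viable cells are counted on a hemocytometer. Mean ± s.e.m., n = 4.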

[4] = tested on: SW403 cells; assay: SW403 cell viability; assay type: cell-based, human; conditions: for interaction with taxol on SW403 cell viability / interaction with 5-FU on SW403 cell viability: isobolographic analyses; for interaction with 5-FU on SW403 cell viability: 5-FU 0.3 µM; for change in SW403 cell viability: single treatment, 3 μM, 3 h
In short: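 SW403 cells (2×10^5) are seeded the day before and treated in serum-free DMEM with test compound (0.1–100 µM) plus a partner drug (for 5-FU, 0.3 µM). Additions are repeated every 24 h over 72 h. Viability is read by Trypan blue exclusion on a hemocytometer. Interaction is assessed isobolographically, comparing experimental EC50 with the theoretical EC50 from the isobole equation.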

[5] = biological target: T1, AC (Mus musculus, UniProt Q9WV54); assay: AC activity measured ex vivo in mouse tissues after i.p. injection; set-up: species or system mice; conditions: for AC activity in mouse lungs and brain cortex: 10 or 30 mg-kg^−1 i.p., ex vivo 2 h after injection
T1 sequence (Q9WV54 19-394): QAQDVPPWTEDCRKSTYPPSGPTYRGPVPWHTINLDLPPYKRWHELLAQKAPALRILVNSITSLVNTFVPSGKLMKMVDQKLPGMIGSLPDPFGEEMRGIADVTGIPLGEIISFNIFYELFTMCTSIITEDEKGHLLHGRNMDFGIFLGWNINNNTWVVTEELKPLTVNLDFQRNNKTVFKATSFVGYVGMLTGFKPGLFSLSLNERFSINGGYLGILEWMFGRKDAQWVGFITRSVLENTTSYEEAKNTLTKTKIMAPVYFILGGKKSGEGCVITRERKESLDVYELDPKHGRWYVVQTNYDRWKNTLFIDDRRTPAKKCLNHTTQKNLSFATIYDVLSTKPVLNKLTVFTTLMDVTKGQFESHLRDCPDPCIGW
In short: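 Male Swiss Webster mice (20–35 g) received test compound at 10 or 30 mg-kg−1 i.p. (1 ml-kg−1) in 15% polyethylene glycol/15% Tween-80/70% saline. Mice were killed by cervical dislocation 2 h after dosing. Lungs and brain cortex were frozen in liquid nitrogen and stored at −80°C. AC activity was measured ex vivo. Data are mean ± s.e.m., n = 6.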

[6] = tested on: SW403 cells; assay: Ceramide levels in SW403 cells; assay type: cell-based, human; conditions: 3 μM, 3 h
In short: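 SW403 human colon adenocarcinoma cells are grown in DMEM with 10% FBS at 37°C and 5% CO2. They are treated with test compound at 3 µM, or with vehicle (0.1% DMSO in DMEM), for 3 h. Ceramide species, including d18:1/14:0, 16:0 and 18:0, are identified and quantified by LC/MS. Values are compared with vehicle by one-way ANOVA with Tukey's test.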

[7] = biological target: T2, AC (Homo sapiens, UniProt Q13510); assay: AC activity in lysates of treated intact SW403 cells; assay type: cell-based
T2 sequence (Q13510 22-395): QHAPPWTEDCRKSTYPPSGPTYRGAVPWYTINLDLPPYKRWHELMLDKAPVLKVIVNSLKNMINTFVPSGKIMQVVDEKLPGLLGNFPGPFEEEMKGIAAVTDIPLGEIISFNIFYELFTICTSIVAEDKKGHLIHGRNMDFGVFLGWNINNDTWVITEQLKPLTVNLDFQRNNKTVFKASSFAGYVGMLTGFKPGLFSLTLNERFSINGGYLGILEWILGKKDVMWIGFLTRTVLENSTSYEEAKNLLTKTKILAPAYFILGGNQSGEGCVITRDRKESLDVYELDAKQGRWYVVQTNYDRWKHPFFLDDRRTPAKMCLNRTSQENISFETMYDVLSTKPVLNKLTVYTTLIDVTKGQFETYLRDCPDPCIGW
In short: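 Intact cells were exposed to test compound at 0.3–10 µM, with AC activity read 3 h later in cell lysates. A time course used 3 µM over various intervals. Vehicle was 0.1% DMSO in DMEM. SW403 cells were grown in DMEM with 10% FBS at 37°C, 5% CO2. Data are mean ± s.e.m., n = 3–6, each assay in duplicate.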

[8] = biological target: T2, AC; assay: AC activity in lysates of treated intact LNCaP cells; assay type: cell-based; conditions: 0.3–10 µM for 3 h; 3 µM for various time intervals
[9] = tested on: AC-overexpressing HEK 293 cells; assay: Cell viability of AC-overexpressing HEK 293 cells; assay type: cell-based, human
In short: as §1

[10] = tested on: mouse tissues (lungs and cerebral cortex); assay: Ceramide levels in mouse tissues after i.p. injection; assay type: in vivo; conditions: mice, 10 or 30 mg-kg^−1 i.p., lungs and brain cortex, 2 h
In short: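 Male Swiss Webster mice (20–35 g) receive test compound i.p. (10 or 30 mg-kg−1; 1 ml-kg−1) in 15% PEG, 15% Tween-80 and 70% saline, or vehicle alone. They are killed by cervical dislocation 2 h later. Lungs and cerebral cortex are snap-frozen in liquid nitrogen, stored at −80°C, and ceramide is measured by LC/MS. Mean ± s.e.m., n = 6.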

[11] = Homo sapiens, HEK293, 24 h, read-out: EC50 (cell death / cell viability)

Sequence of human thymidylate synthase (h-TS) (P04818 whole entry): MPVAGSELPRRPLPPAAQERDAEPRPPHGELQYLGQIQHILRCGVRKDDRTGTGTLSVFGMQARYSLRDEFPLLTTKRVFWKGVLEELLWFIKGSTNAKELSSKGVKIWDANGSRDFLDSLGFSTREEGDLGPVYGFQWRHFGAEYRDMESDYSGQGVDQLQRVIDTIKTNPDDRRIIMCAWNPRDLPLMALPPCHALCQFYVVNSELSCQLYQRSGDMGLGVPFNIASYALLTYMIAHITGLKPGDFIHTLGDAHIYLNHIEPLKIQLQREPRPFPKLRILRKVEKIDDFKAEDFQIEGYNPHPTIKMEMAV

CCCCCCNC(=O)n1cc(Cl)c(=O)[nH]c1=O [ARN082, 5-chloro-N-hexyl-2,4-dioxo-pyrimidine-1-carboxamide]
IC50 [1]: 496 ± 82 µM

CCCCCCCCCCCCCC(=O)N[C@H](CO)[C@H](O)c1ccc([N+](=O)[O-])cc1 [Compound B13, (1R, 2R)-2-(N-tetradecanoylamino)-1-(4-nitrophenyl)-1,3-propanediol]
IC50 [2]: ~10 µM

CCCC[C@@H](C)[C@@H](OC(=O)C[C@@H](CC(=O)O)C(=O)O)[C@H](C[C@@H](C)C[C@H](O)CCCC[C@@H](O)C[C@H](O)[C@H](C)N)OC(=O)C[C@@H](CC(=O)O)C(=O)O [FB1, fumonisin B1]
effect of FB1 on carmofur induced cell death ([3]; HEK 293 cells, combination of carmofur plus FB1, Trypan blue): does not decrease carmofur induced cell death

CCCCCCNC(=O)n1cc(C)c(=O)[nH]c1=O [ARN081, N-hexyl-5-methyl-2,4-dioxo-pyrimidine-1-carboxamide]
IC50 [1]: 762 ± 123 µM

CCCCCCNC(=O)n1ccc(=O)[nH]c1=O [ARN080, N-hexyl-2,4-dioxo-pyrimidine-1-carboxamide]
interaction with taxol on SW403 cell viability [4]: Super-additive effects
interaction with 5-FU on SW403 cell viability [4]: acted synergistically
change in SW403 cell viability [4]: did not result in any statistically detectable change
AC activity in mouse lungs and brain cortex ([5]; mice): substantially reduced
ED50 ([5]; mouse, ip, 2 h, read-out: median inhibitory dose, ID50 (AC activity in vivo)): ~10 mg/kg
IC50 [1]: 196 ± 27 µM
ceramide levels in SW403 cells [6]: increased ceramide levels

CCCCCCNC(=O)n1cc(C(F)(F)F)c(=O)[nH]c1=O [ARN398, 5-trifluoromethyl-N-hexyl-2,4-dioxo-pyrimidine-1-carboxamide]
interaction with taxol on SW403 cell viability [4]: Super-additive effects
interaction with 5-FU on SW403 cell viability [4]: acted synergistically
change in SW403 cell viability [4]: did not result in any statistically detectable change
IC50 [1]: 1340 ± 268 µM
ceramide levels in SW403 cells [6]: increased ceramide levels

O=c1[nH]cc(F)c(=O)[nH]1 [Compound 5-FU, 5-fluorouracil, reference compound]
AC activity in mouse tissue ([5]; mice, 30 mg-kg^−1 i.p., 2 h, lungs (Figure 3A)): no statistically detectable effect
ceramide levels in SW403 cells [6]: did not cause any detectable changes
AC activity in SW403 cells ([7]; 3 μM, 3 h): did not cause any detectable changes

CCCCCCNC(=O)n1cc(F)c(=O)[nH]c1=O [Carmofur, 1-hexylcarbamoyl-5-fluorouracil]
AC activity in LNCaP cells [8]: inhibits AC
EC50 in AC-overexpressing cells relative to native cells ([9]; HEK 293-AC vs native HEK 293, 24 h): 50 fold
EC50 [9, 11]: 66 µM
AC activity in mouse lungs and brain cortex ([5]; mice): dose-dependent inhibition
tissue ceramide content [10]: increases in tissue ceramide content
IC50 [1]: 1210 ± 190 µM
EC50 [3, 11]: 1400 nM
AC activity in SW403 cells ([7]; 0.3–10 µM for 3 h, 3 µM for various time intervals): concentration- and time-dependent reduction
